# STK33 kinase inh: human STK33 kinase inhibition. Q9BYT3. purified STK33, MBP phosphorylation, ADP-Glo luminescence. inhibition, % at 10 µM. hit rate 0.073% among 320,000;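 active means inhibition at or above 25%, using the most active replicate where run in duplicate; inactive means inhibition below 25%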
# Target sequence (Q9BYT3 whole entry, looked up): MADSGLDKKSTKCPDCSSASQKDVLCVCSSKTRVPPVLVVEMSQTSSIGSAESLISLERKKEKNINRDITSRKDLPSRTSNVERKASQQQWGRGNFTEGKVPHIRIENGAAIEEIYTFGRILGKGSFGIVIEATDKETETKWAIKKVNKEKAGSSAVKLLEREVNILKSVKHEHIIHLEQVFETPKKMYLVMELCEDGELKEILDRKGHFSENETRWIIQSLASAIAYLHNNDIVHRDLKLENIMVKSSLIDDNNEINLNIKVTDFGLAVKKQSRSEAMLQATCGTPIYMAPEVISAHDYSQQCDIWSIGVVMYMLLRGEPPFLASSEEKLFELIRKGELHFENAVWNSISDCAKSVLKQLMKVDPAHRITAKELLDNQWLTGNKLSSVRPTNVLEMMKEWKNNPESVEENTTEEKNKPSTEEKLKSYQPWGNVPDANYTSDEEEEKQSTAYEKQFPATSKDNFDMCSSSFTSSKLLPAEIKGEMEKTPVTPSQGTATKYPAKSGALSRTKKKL
# CDK5 inh: CDK5/p35 (human) kinase inhibition | Recombinant CDK5/p35, ADP-Glo luminescence, 60 min | inhibition, % at 10 µM | hit rate 0.01% among 330,000;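 active means highest replicate inhibition of at least 50% and at least 75% of replicates reaching 50%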;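 further: plate controls were DMSO neutral control for no effect and GW8510 at 10 µM for full effect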
# GSK3beta inhib: blocks human GSK3beta kinase activity; P49841; GST-GSK3beta kinase, ADP-Glo luminescence, 60 min; stronger effect = lower value; activity score (negative = inhibition), % at 10 µM; hit rate 0.038% among 300,000; AID 2097;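 active means more than half of replicate wells score below -50%, meaning over 50% inhibition versus plate controls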;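 further: 0% = median DMSO wells and -100% = median GW8510 positive control wells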
#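 Test system – GST-tagged human GSK3beta kinase, cell-free · Incubation – 60 min enzyme reaction, room temperature · Signal – ADP-Glo luminescence · Also added – peptide substrate and ATP at 25 µM · Controls – DMSO neutral wells and GW8510 at 20 µM as positive · Buffer or medium – Tris/MgCl2 kinase buffer · Measure – Luminescence-derived activity versus plate DMSO and GW8510 wells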
# GSK3A inh: blocks human GSK-3 alpha kinase | P49840 | ADP-Glo luminescence, 60 min | inhibition, % at 10 µM | hit rate 0.1% among 320,000;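 active means more than half of replicates show inhibition above 20%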;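 further: GST-tagged GSK-3 alpha with peptide substrate and 25 µM ATP; 0% = DMSO neutral wells and 100% = GW8510 positive control wells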
# Dyrk1A ADPGlo: blocks rat Dyrk1A kinase activity | Q63470 | inhibition, % at 12.5 µM | AID 504441 | ADP-Glo luminescence, NFATc1 peptide | hit rate 0.43% among 310,000; in the data active means inhibition above about 50%;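 further: plate controls were vehicle with enzyme for no effect and no enzyme for full effect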
# Dyrk1A artifact: counter-screen for Dyrk1A inhibitors: ADP-Glo luciferase artifacts; ADP-Glo luciferase artifact assay, no Dyrk1A, luminescence; 1,300 tested, under 10 active; shares compounds with Dyrk1A ADPGlo; AC50, µM (titrated, usually from 12 µM), for inactives: top-dose activity change, negative = inhibition;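 active means fitted half-maximal dose AC50 no more than ten times the top valid tested dose, with luminescence dropping as dose rises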
# The depositor's hits bear a star; . = no result given. The entries come from a sample that favours hits as a whole.
SMILES,STK33 kinase inh,CDK5 inh,GSK3beta inhib,GSK3A inh,Dyrk1A ADPGlo,Dyrk1A artifact
Cn1nc(-c2ccccn2)nc2c(=O)n(C)c(=O)nc1-2,-1.5,2.6,-27.7,8.9,80.7*,7.3%
O=C1NC(=S)SC1=Cc1ccccc1Br,.,1.0,.,.,47.4,.
CCN(CC)Cc1c(C(=O)N/N=C/c2ccc(C)o2)nnn1-c1nonc1N,0.4,-0.4,-0.6,32.1,-2.0,.
CC(C)(C)NC(=O)C(=O)NC(=O)c1c(F)cccc1Cl,-1.4,-0.3,-3.0,-0.6,63.2*,9.0%
COC(=O)NNC(=O)COc1ccc(Cl)cc1,-1.1,0.0,1.8,1.2,84.2*,6.9%
CN1CCN(S(=O)(=O)c2ccc(N(C)Cc3cccc(F)c3)nc2)CC1,0.0,1.4,.,-3.1,.,.
CC(C)(NS(=O)(=O)OCC(Cl)(Cl)Cl)c1ccccc1,-1.1,0.4,1.3,-1.9,9.4,.
O=[N+]([O-])c1cc(/C=N/O)ccc1N1CCCC1,13.5,-3.7,-52.3*,.,50.5*,9.0%
COc1ccc(OCC(=O)Nc2ccc(Cl)cc2)cc1,-0.2,1.7,-0.3,-1.8,0.0,.
NC(=O)N/N=C1\c2ccccc2-c2c(C(N)=O)cccc21,7.6,0.2,2.3,5.2,51.2*,10.3%
NNc1nc2c(Cl)ccc(Cl)c2s1,-1.5,2.0,-0.2,-3.1,57.1*,7.8%
c1ccc(-c2nc3ccccc3c3nncn23)cc1,-1.1,-1.5,3.0,0.5,-6.2,.
CN1CCN(C2=C(NS(=O)(=O)c3ccccc3)C(=O)c3ccccc3C2=O)CC1,1.5,0.3,0.3,-0.8,-4.1,.
COc1ccc(/C=C/C(=O)OCC(=O)NCc2ccco2)c(OC)c1,-0.3,0.6,-0.7,0.2,-0.6,.
CC(Nc1nc(-c2cccnc2)nc2ccccc12)c1ccc(F)cc1 (stereo not drawn),-1.1,-1.2,1.4,3.3,62.0*,9.6%
COc1ccc2c(c1)CCc1cn[nH]c1-2,-0.3,1.8,-1.9,0.0,50.5*,6.9%
CNc1nc2c(N)ncnc2n1[C@H]1O[C@@H](CO)[C@H](O)[C@@H]1O,3.0,12.8,-5.9,1.1,90.9*,8.5%
C[C@@H]1O[C@@H](OC[C@@H]2O[C@H](Oc3c(-c4ccc(O)cc4)oc4cc(O)cc(O)c4c3=O)[C@@H](O)[C@H](O)[C@H]2O)[C@H](O)[C@H](O)[C@H]1O,2.8,0.4,.,15.1,72.2*,7.4%
O=C(Nc1nc2c(Cl)ccc(Cl)c2s1)C1CC1,0.0,1.5,4.9,0.8,8.6,.
COc1ccccc1/C=C/C(=O)Nc1cccc(C(C)=O)c1,3.9,-4.1,3.0,.,4.6,.
O=C(NCC(O)c1ccc([N+](=O)[O-])cc1)C1=COCCO1 (stereo not drawn),-1.5,0.6,.,-0.6,.,.
COc1ccccc1OCCC(=O)NNC(=O)c1ccccc1F,0.4,-0.3,.,1.5,.,.
COc1ccc(NC(=S)N(CCc2c(C)[nH]c3ccccc23)Cc2cccnc2)cc1,0.3,2.0,2.7,-0.1,60.0*,8.8%
c1ccc2c(-c3ccncc3)c[nH]c2c1,7.4,0.7,1.4,0.9,76.0*,8.4%
O=C(NNC1=C(C(=O)C(F)(F)F)CCC1)c1ccccc1O,1.5,-1.4,1.2,-2.0,56.2*,9.8%
SMILES,STK33 kinase inh,CDK5 inh,GSK3beta inhib,GSK3A inh,Dyrk1A ADPGlo,Dyrk1A artifact
O=C(Nc1cccnc1)c1ccc(Br)s1,1.4,-0.6,5.1,-0.1,9.7,.
Cc1nc(NC(=O)c2ccccc2)sc1-c1csc(N)n1,5.0,-0.7,-0.8,2.7,59.6*,8.2%
CSc1nc(O)c(/C=C2\C=Nc3ccccc32)[nH]1,8.8,2.1,-21.0,38.6,57.3*,8.3%
COc1ccc(-c2cn[nH]c2C)cc1,8.8,3.4,4.7,2.5,62.6*,7.8%
Cc1nnc2c3ccccc3c(-c3ccc(O)cc3)nn12,-0.3,-1.3,1.5,.,-1.8,.
COc1ccc(/C=C2\SC(N3CCc4ccccc4C3)=NC2=O)cc1,1.3,-5.4,2.8,0.0,70.4*,6.3%
CCn1cnc2scc(-c3ccc(OC)cc3)c2c1=O,1.2,0.4,2.3,-1.7,42.2,.
N#C/C(=N\Nc1cccc([N+](=O)[O-])c1)C(=O)c1ccc(Br)cc1,-0.2,0.7,1.5,8.0,78.4*,7.5%
CC(C)CC(NC(=O)C1CCC(C)CC1)C(=O)Nc1ccc2c(c1)OCCO2 (stereo not drawn),1.6,0.0,-0.4,-4.4,56.3*,11.9%
Oc1[nH]c2ccc(Br)cc2c1N=NC(=S)N1CCOCC1,3.3,1.8,-8.6,2.5,63.4*,9.4%
CCOc1cc(/C=N/NC(=O)c2cccnc2)ccc1OCC(=O)N(C)C,-0.6,-1.2,0.5,0.1,0.4,.
COC(=O)[C@]1(C)N[C@H](c2ccc(-c3cccc(Cl)c3)cc2)[C@@H]2C(=O)N(C)C(=O)[C@@H]21,-0.4,1.0,.,-2.1,8.9,.
Cc1[nH]nc2c1-c1nc3ccccc3nc1C(C)(C)C2,10.1,38.6,-5.3,36.2,79.8*,8.6%
COc1ccc(/C=C2\SC(N)=NC2=O)cc1,-23.4,0.4,2.7,-1.1,82.9*,8.8%
Cc1ccc(S(=O)(=O)C2C(=O)N(C)C3(C)CC2c2ccccc2O3)cc1 (stereo not drawn),0.0,2.0,1.0,0.5,0.3,.
CC(=O)c1cc2ccc(O)cc2oc1=O,0.0,1.7,-0.3,6.9,19.6,.
COc1ccc(C=C2SC(=S)NC2=O)cc1,.,1.4,.,.,76.3*,5.1%
O=C(Nc1ccc(Cl)cc1)c1csc(-c2ccccc2)n1,0.8,0.3,-1.4,-2.7,-2.8,.
CC1(C)C=Cc2cc3ccc(=O)oc3cc2O1,3.6,0.8,2.6,12.5,59.3*,5.6%
CC(=O)NC12CC3CC(C1)CC(C(=O)Nc1nc4ccc(F)cc4s1)(C3)C2,2.3,-2.1,0.7,-2.0,78.6*,7.1%
Cc1cc(C)c(C2=NOC3C4CCC(C4)C23)c(C)c1 (stereo not drawn),-0.9,2.0,-1.5,-1.0,-2.0,.
C=CCOC(=O)C1=C(C)NC(=O)NC1c1ccc(Cl)cc1 (stereo not drawn),0.8,0.5,-2.3,-0.2,66.8*,6.4%
C[C@@H]1O[C@@H](O[C@H]2[C@H](O)[C@@H](O)[C@H](Oc3c(-c4ccc(O)cc4)oc4cc(O)cc(O)c4c3=O)O[C@@H]2CO)[C@H](O)[C@H](O)[C@H]1O,1.6,1.7,.,-2.8,5.7,.
O=C(Nc1cccc(-c2nn[nH]n2)c1)c1ccc(Cl)s1,0.7,0.5,-11.6,9.1,76.2*,9.6%
Cc1ccccc1Nc1cc(C)c2c(O)cccc2n1,2.4,-0.6,-0.1,6.5,60.4*,10.0%
COc1ccc(-c2cc(=O)[nH]c(=O)[nH]2)cc1,1.1,-1.5,1.2,7.2,29.2,.
Nc1nonc1-n1nnc(C(=O)N/N=C/c2cccc(O)c2)c1CN1CCCC1,0.9,0.6,-24.6,.,18.2,.
COc1ccc(-c2nc(-c3ccccn3)ncc2S(C)(=O)=O)cc1,-2.5,-0.4,2.0,.,-2.7,.
CCOC(=O)Oc1c(OC)cc(C(=O)O[C@@H]2C[C@@H]3CN4CCc5c([nH]c6cc(OC)ccc56)[C@H]4C[C@@H]3[C@H](C(=O)OC)[C@H]2OC)cc1OC,-1.1,-0.2,.,-0.9,4.0,.
Nc1nnc(-c2cccc(F)c2)s1,2.4,3.8,1.7,0.5,22.8,.

# Screening results as filed in PubChem.
